Source: PubChem (The Scripps Research Institute Molecular Screening Center)
TDP2 absorb: TDP2 (human) inhibition, absorbance primary screen; O95551; recombinant TDP2, T5PNP hydrolysis, p-nitrophenol absorbance 415 nm; inhibition, % at 12.8 µM; actives 0.34% (n = 370,000); AID 720702;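 active = inhibition above the mean of all tested compounds plus 3 SD, set per campaign, cut at about 25% in these data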;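 also: 0% = DMSO with enzyme and 100% = buffer with substrate but no TDP2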
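Evaluation: % inhibition relative to enzyme-containing and enzyme-free wells. Material: recombinant human TDP2. Benchmarks: enzyme-free and DMSO wells. Timing: enzyme reaction with compound for 2 h at 37 °C. Compound dosing: 12.8 µM only. Measured by: p-Nitrophenol epi absorbance. Reagent: T5PNP substrate at 5 mM, a TopII-DNA adduct mimic. Replication: single well per compound.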
UHRF1 binding: human UHRF1 methylated DNA binding inhibitors. AID 687016. actives 0.75% (n = 370,000). Q96T88. inhibition, % at 4.4 µM. UHRF1 binding to methylated oligo, TR-FRET; in the data active = inhibition above about 21%;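 also: UHRF1 SRA domain binding a hemimethylated CpG hairpin DNA probe; 0% = median of test compound wells and 100% = reference inhibitor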
LEDGF integ inh: blocks HIV-1 LEDGF/p75-dependent DNA integration; TR-FRET IN-LEDGF/p75 DNA integration, Eu/Cy5; inhibition, % at 3.7 µM; actives 0.64% (n = 370,000); AID 743269;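 active = inhibition above the screen-wide mean plus 3 SD, cut at about 13% in these data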;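 also: signal is the Cy5 over europium emission ratio at 671 and 618 nm; 0% = plate median of compound wells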
MBD2 inh: MBD2-methylated oligo binding inhibition; inhibition, % at 4.4 µM; actives 0.31% (n = 370,000); AID 686964; TR-FRET, MBD2 binding to methylated oligonucleotide; in the data active = inhibition above about 13%
Rin1-Abl PPI inh: blocks binding of human Rin1 to Abl | TR-FRET Rin1/Abl binding, biochemical | actives 0.4% (n = 360,000) | P00519+Q13671 | inhibition, % at 7.35 µM; in the data active = inhibition above about 5%, passing the limit was not always enough
Target sequence (P00519 whole entry, looked up): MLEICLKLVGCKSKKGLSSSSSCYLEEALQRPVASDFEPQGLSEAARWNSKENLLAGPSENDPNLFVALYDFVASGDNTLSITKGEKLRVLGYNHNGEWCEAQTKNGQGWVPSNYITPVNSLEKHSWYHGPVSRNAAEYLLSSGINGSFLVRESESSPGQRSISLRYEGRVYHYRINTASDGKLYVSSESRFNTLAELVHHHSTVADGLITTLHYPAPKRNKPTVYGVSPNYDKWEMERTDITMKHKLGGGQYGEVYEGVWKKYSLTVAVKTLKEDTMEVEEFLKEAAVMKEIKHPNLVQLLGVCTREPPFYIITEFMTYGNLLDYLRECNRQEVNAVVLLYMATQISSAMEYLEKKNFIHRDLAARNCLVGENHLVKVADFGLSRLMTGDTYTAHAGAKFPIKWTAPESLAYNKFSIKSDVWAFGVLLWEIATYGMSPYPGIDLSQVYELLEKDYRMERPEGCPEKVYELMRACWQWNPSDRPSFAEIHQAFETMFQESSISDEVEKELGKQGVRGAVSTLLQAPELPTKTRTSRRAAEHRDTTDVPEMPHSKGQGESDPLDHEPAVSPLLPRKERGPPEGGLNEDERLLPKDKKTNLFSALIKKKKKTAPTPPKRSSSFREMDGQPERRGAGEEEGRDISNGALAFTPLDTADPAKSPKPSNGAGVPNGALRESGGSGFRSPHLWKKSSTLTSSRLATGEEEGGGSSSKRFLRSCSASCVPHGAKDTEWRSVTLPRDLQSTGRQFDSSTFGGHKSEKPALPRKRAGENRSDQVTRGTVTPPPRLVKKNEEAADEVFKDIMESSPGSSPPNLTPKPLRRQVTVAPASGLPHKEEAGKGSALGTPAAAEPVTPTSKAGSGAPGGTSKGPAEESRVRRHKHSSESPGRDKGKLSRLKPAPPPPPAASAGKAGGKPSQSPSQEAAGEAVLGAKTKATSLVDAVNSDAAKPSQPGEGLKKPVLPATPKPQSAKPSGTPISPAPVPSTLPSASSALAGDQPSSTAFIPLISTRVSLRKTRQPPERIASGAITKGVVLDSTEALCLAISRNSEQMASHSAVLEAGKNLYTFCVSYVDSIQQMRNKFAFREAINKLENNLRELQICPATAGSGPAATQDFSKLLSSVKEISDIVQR
Target sequence (Q13671 whole entry, looked up): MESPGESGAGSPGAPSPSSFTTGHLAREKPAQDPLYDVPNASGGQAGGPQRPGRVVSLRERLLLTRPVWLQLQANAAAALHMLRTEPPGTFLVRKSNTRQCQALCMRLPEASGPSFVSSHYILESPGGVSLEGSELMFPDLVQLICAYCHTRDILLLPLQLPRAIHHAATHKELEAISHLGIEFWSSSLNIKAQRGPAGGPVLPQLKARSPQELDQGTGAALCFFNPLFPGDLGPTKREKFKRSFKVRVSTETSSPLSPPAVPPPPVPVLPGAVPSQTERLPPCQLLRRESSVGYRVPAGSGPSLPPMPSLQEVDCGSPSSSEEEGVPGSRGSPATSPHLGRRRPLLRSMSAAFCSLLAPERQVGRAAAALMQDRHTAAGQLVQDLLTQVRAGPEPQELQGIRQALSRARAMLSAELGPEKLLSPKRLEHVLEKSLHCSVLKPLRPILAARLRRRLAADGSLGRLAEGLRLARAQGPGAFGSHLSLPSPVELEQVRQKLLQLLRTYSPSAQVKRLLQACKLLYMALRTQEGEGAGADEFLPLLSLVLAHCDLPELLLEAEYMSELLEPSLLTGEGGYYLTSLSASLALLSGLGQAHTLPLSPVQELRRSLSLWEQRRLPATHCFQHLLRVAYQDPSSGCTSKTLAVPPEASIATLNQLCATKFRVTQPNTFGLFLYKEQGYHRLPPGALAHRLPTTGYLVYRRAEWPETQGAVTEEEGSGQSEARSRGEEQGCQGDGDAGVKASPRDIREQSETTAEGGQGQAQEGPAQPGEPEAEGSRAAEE
An asterisk follows results filed as active; . = no result shown. A selection: hits, their analogues and other compounds. The true share with any hit is near 1.9%.

SMILES	TDP2 absorb	UHRF1 binding	LEDGF integ inh	MBD2 inh	Rin1-Abl PPI inh
O=C(NCCc1ccccc1Cl)[C@@H]1CCCN1C(=O)[C@@H](NS(=O)(=O)c1ccc(F)cc1F)c1ccccc1	-6	3	4	-3	.
Cc1ccc(Cc2c(-c3ccccc3)nc3c4ccccc4ccn23)cc1	5	12	-3	5	.
CCN(CC)S(=O)(=O)c1cccc(C(=O)Nc2cc(C)nn2-c2ccccc2)c1	-5	4	2	7	-3
Cc1nn(Cc2nnc(SCC(=O)Nc3cccc(C(F)(F)F)c3)n2C)c(C)c1[N+](=O)[O-]	5	41*	0	0	-2
COc1ccc(C2=NNC(=O)CC2)cc1	4	23*	2	0	1
O=C(NN1C(=O)/C(=C\c2cccnc2)SC1=S)c1ccco1	0	47*	5	10	0
O=C(CSc1nnc(-c2ccccn2)n1Cc1ccco1)Nc1ccc(Oc2ccccc2)cc1	-19	0	5	-1	.
CC1(C(=O)Nc2ccc3c(c2)OCO3)Cc2c(-c3ccc4c(c3)OCO4)ccnc2O1 (configuration not stated)	9	-1	4	-6	-3
COc1ccc(C2=Nc3ccccc3N(C(=O)c3cccnc3)C2C(=O)NC2CCCC2)cc1 (configuration not stated)	3	23*	-3	12	.
O=C(CSc1nc2ccccc2c(=O)[nH]1)NC1CCCCC1	4	-2	9	1	.
O=Cc1cc(N=Nc2cccc(C(=O)O)c2)ccc1O	-6	11	1	0	1
CC(NC(=O)Nc1cccc([N+](=O)[O-])c1)(C(F)(F)F)C(F)(F)F	10	73*	1	-4	2
O=C(Nc1ccc(Cc2ccncc2)cc1)c1cccc([N+](=O)[O-])c1	-6	0	4	-4	3
C=CCn1c(SCc2ccc(C#N)cc2)nnc1-c1ccco1	-13	-2	-3	-3	.
COC(=O)[C@]12C[C@H](CC(=O)N3CCN(C(=O)c4ccco4)CC3)C(=O)N(CCc3ccc(OC)c(OC)c3)C1=C[C@H](C(C)C)O[C@@H]2C1CC1	7	-1	3	-3	.
COc1ccc(S[C@]2(C(=O)N3CCOCC3)CC(=O)N(c3ccc(OC)cc3)[C@@H]2c2ccc(OC)cc2)cc1	-13	4	7	-1	.
Cc1ccc(C)c(OCCn2ccnc2)c1	.	.	.	.	10*
Cc1ccc(-c2nnc(SCC(=O)Nc3ccc(Oc4ccccc4)cc3)n2-c2ccc(Cl)cc2)cc1	2	2	4	-5	.
O=C(CCNC(=O)c1ccc(Br)cc1)Nc1cccc(S(=O)(=O)N2CCCC2)c1	-6	36*	-4	9	-2
O=C(CC1C(=O)NCCN1Cc1c(F)cccc1Cl)NCCC1=CCCCC1 (configuration not stated)	-14	-1	4	-6	2
CSc1ccc(C(=O)C2CCCN(C(=O)c3cccnc3SC)C2)cc1 (configuration not stated)	12	26*	0	13	-10
COc1ccccc1CNC(=O)c1ccc(-c2ccccc2)cc1	-8	26*	-1	4	2
COc1ccc(S(=O)(=O)c2c(N)n(Cc3ccco3)c3nc4ccccc4nc23)cc1	-1	0	15*	2	-5
COc1ccccc1CNc1ccc([N+](=O)[O-])cc1C	-6	48*	2	0	1
COc1cc(-n2nc(C)c3c2OC(N)=C(C#N)C3c2ccccc2)c(Cl)c(Br)c1O (configuration not stated)	48*	-10	6	-11	1
CCN(C[C@H]1N[C@@](C)(C(=O)OC)[C@H]2C(=O)N(C)C(=O)[C@@H]12)S(=O)(=O)c1ccc(C(F)(F)F)cc1	-13	22*	8	5	-2
C#CCOCCOCCOCCNc1nc(N2CCN(C(=O)CCCCCCCCCCNC(=O)Cn3cc(CCCCCN)nn3)CC2)nc(N2CCN(C(=O)CCCCCCCCCCNC(=O)[C@H]([C@@H](C)CC)n3cc(CCCCN=C(N)N)nn3)CC2)n1	.	.	.	.	15*
CCOC(=O)c1c(C)n(O)c2ccc(Cl)cc2c1=O	4	25*	-2	7	-2
NS(=O)(=O)c1ccc(N/C=C\C(=O)c2ccc3ccccc3c2)cc1	-15	22*	9	9	-5
CC1(c2ccc(O)cc2)NC(=O)N(c2ccccc2)N1 (configuration not stated)	2	24*	-2	11	2
